# In ChEMBL document CHEMBL4513216, “Probing the Open Global Health Chemical Diversity Library for Multistage-Active Starting Points for Next-Generation Antimalarials” (ACS Infect Dis, 2020):
# Assay: Toxicity liver stage against HepG2, at 10uM
# Type: cell-based
# Set-up: test concentration 10 uM, cell line HepG2-A16-CD81EGFP
# Settings: human, HepG2-A16-CD81EGFP cells; read-out: INHIBITION
# Method in brief: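 Uninfected HepG2-A16-CD81EGFP cells, 3 × 10^3 per well, 1536-well, plated on prespotted compound at 10 μM final, parasite-free screening media added to match infected plates; puromycin 10 μM positive, DMSO 0.5% negative; run in parallel with 48 h PbLuc assay at 37 °C, 5% CO2; viability by CellTiter-Glo luminescence, normalized to controls.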
row,Compound,cytotoxicity at 10 µM [%]
1,Cc1ccc(S(=O)(=O)Nc2c(C)nn(C)c2C)cc1C,12.9
2,CN1CCC(NC(=O)NCc2csc(Br)c2)CC1,-8.92
3,CC(C)(C)c1cc(C[C@H]2CNCC[C@H]2CC(=O)NCc2cccs2)no1,-2.28
4,CCOC(=O)CNC(=O)NCc1cccn1Cc1cccc(C)c1,9.24
5,CCOC(=O)c1nc(CC(=O)Nc2ccccc2)no1,6.96
6,O=c1c(NCCc2ccc(O)cc2)c(NCc2ccco2)c1=O,-10.7
7,O=C(CCCNc1ncccn1)Nc1ccc(Cn2cncn2)cc1,0.55
8,COCCn1cc(C(=O)Nc2nc3c(s2)CCC3)c2ccccc21,77.9
9,CCOc1cc(NC(=O)C2CC(=O)N(c3cccc(OC)c3)C2)ncn1 (stereo not given),-4.31
10,CC(C)c1nc(-c2cc(C(=O)O)c3ccccn23)cs1,7.43
11,Cc1ccc(CN2CC[C@@H]3CN(S(C)(=O)=O)CCO[C@@H]3C2)o1,8.76
12,O=c1cc(Cn2cncn2)nc2n1CCCN(Cc1ccco1)C2,7.61
13,CNC(=O)CSc1cnn(CC(=O)Nc2cccc(Cl)c2C)c(=O)c1Cl,-17.6
14,CC(C)(C)NCc1nn(Cc2ccccc2)nc1-c1ccccc1,11.9
15,COc1cccc(C(C)Nc2ncnc3c2NC(=O)CN3)c1 (stereo not given),9.76
16,COc1ccc(CNc2ncnc3c2NC(=O)CN3)cc1,11.8
17,CCN(CC)C(=O)c1ccn(COc2cc(C)cc(C)c2)n1,13.9
18,Cc1cc(N(C)C)nc(C2COCCN2Cc2cscn2)n1 (stereo not given),-6.94
19,Cc1cccc(C)c1Nc1noc2c1CN(C(=O)c1ccnn1C)CC2,7.3
20,O=C(CCc1ccc(Cl)cc1)N[C@@H]1CC[C@@H](O)[C@@H]1O,3.85
21,Cc1ccnc(C2(C)CCCN2S(=O)(=O)c2ccccc2)n1 (stereo not given),0.435
22,Cn1cc(C2=NOC(C(=O)NC3(c4ccccc4F)CCCC3)C2)cn1 (stereo not given),-0.269

row,Compound,cytotoxicity at 10 µM [%]
1,COCCN1CCC(c2cncc(-c3ccccc3C)n2)CC1,-15.1
2,O=C1NCC2(CCCN(Cc3ccc(F)cc3)C2)Oc2ccccc21 (stereo not given),-12.8
3,Nc1cc(CCC2CN(Cc3cccc(C(=O)O)c3)CCO2)ccn1 (stereo not given),-1.17
4,Cc1ccc(OCC(=O)Nc2cc(C(=O)O)cc(S(C)(=O)=O)c2)cc1C,-4.95
5,N#Cc1ccc(CN2CCCC(Cn3cncn3)C2)c(F)c1 (stereo not given),0.762
6,Cc1ccc(CNCc2cc(Br)c3c(c2)OCO3)cc1,5.35
7,O=C(CN1CCCC(c2ncc[nH]2)C1)NCCCN1CCCCCC1=O (stereo not given),6.66
8,CCOCCN1CCN(c2ccc(C#N)cn2)CC1,-4.21
9,Cc1nc(NCc2nncn2C2CC2)c2c(CC(C)C)csc2n1,-5.57
10,O=C(CCc1ccccc1)NCC(O)c1c(F)cccc1F (stereo not given),-0.558
11,Cc1cccc(S(=O)(=O)NCc2cccc(CS(C)(=O)=O)c2)c1,-18.4
12,O=C(Nc1cccc(F)c1)NC1CCN(Cc2ccncc2)CC1,-9.01
13,Cc1cccc(NC(=O)[C@@H]2CCCN2Cc2cnc3ccccn23)n1,-7.22
14,Cc1ccc(S(=O)(=O)N2CCC(N3CCCCC3)CC2)cc1C,8.95
15,Cn1cc(CNC(=O)NCCOc2ccc(F)c(F)c2)cn1,2.13
16,CC(C)(C)NC(=O)NC(=O)COc1nc(C(C)(C)C)no1,-1.62
17,CCc1nc(C)c(C(=O)N2CCCC(c3noc(C)n3)C2)s1 (stereo not given),5.82
18,CC(C)NC(=O)Nc1cccc2c1CCN(S(C)(=O)=O)C2,-8.59
19,O=C(NCCCNC(=O)c1cccc(O)c1)Nc1ccc(Cl)cc1,-3.79
20,Cc1csc(N2CCN(Cc3cscn3)CC2C)n1 (stereo not given),16
21,CC(=O)N1CCC(CCNC(C)c2cc(C)cc(C)c2)CC1 (stereo not given),-9.8
22,Cc1noc(C2CCN(CC(=O)N3CCNC(=O)C3)CC2)n1,2.41

row,Compound,cytotoxicity at 10 µM [%]
1,CC(=O)N(CCc1ccccc1)CC(=O)Nc1ccccc1C#N,6.59
2,O=C(c1ccc2nncn2c1)N1CCSC2(CCCCC2)C1,-5.32
3,Cc1cc(CN(CCO)c2ccccc2)on1,-14.7
4,CC(NCCCc1cnn(C)c1)c1ccc(Br)s1 (stereo not given),9.59
5,CCN(Cc1csc(C)n1)c1cccc(CO)c1,-6.55
6,CC/C=C(/C)C(=O)NS(=O)(=O)c1ccc(C#N)c(C(F)(F)F)c1,2.99
7,CC(C)c1ccc(S(=O)(=O)Cc2nc(N)nc(N(C)C)n2)cc1,-11.1
8,COC(=O)c1ccc(C(=O)NCc2ccc(Br)cc2)cn1,-23.2
9,CCOCc1ccccc1NC(=O)NC1CCN(C(=O)OCC)CC1,-14.5
10,Cc1cc(Cl)c2c(c1)C1(NC(=O)c3cccnc3N1)C(=O)N2 (stereo not given),4.97
11,O=c1ccc(-c2ccccc2F)nn1CCN1CCCS1(=O)=O,-10
12,CO[C@H]1CCN(C(=O)Cc2ccc(F)cc2)[C@H]1Cc1ccncc1,5.55
13,CS(=O)(=O)N1CCC2(CC1)CC(NCc1ccccn1)c1ccccc12 (stereo not given),-109
14,COC[C@@H]1CC[C@H]2[C@H](CCN2S(=O)(=O)c2ccc(OC)cc2)O1,0.796
15,Nc1ncc(-c2ccc(NC(=O)[C@@H]3CCCCN3)cc2)cn1,-4.44
16,Cn1cccc1-c1cc(C(=O)N2CCCC2c2nccs2)[nH]n1 (stereo not given),3.78
17,O=C(Cc1cn2ccsc2n1)N1CCOCC(O)(CN2CCCC2)C1 (stereo not given),-3.36
18,Cc1cc(C(=O)NCCC2CN(C)CCO2)c2cccc(C)c2n1 (stereo not given),-2.94
19,Cc1ccc(-c2nnc(CN3CCCC(O)(CO)CC3)o2)n1C (stereo not given),-2.4
20,CCCOc1ccc(Cl)cc1CNc1ncnc2oc(C)nc12,9.98
21,Cc1cccc(OC2CN(C(=O)c3cnn(C)c3)C2)c1,-2.92
22,CN1CCCCCC1C(=O)N1CCCN(c2ccccc2)CC1 (stereo not given),-6.56

row,Compound,cytotoxicity at 10 µM [%]
1,C[C@@H]1CN(S(=O)(=O)c2ccc(F)cc2F)C[C@]1(C)O,-3.36
2,COc1nc2ccn(CCc3scnc3C)c(=O)c2cc1C#N,12.8
3,CNC(=O)C(C)NC(=O)c1cc(COc2ccc(OC)cc2Cl)[nH]n1 (stereo not given),5.27
4,Nc1ccnc(N2CCC(Cc3ccccc3Cl)(C(=O)O)CC2)n1,2.8
5,O=C(c1ccco1)N1CCc2ncnc(NCc3ccccn3)c2CC1,5.61
6,O=C1CC[C@@H](C(=O)N2CCC(Cn3cc(C4CCCCC4)nn3)CC2)N1,8.02
7,Cc1cc(C(F)(F)F)nc(CCNC(C)Cn2nc(C)cc2C)n1 (stereo not given),8.19
8,Cc1cc(CN2CCc3nc(C)n(C)c(=O)c3CC2)[nH]n1,-7.92
9,CCCn1cnnc1CNCc1c[nH]nc1-c1ccc(F)cc1,2.69
10,CN1CC2(CCCN(c3nc(N)nc4c3CCCC4)C2)OC1=O (stereo not given),-0.519
11,Clc1ccc2cccnc2c1CN1CCCCC1Cn1cncn1 (stereo not given),7.63
12,Cc1nccn1C1CCCN(C(=O)c2ccc3c(c2)nc(C)n3C)C1 (stereo not given),-9.75
13,CC(C)c1noc(CN2CCN(C(=O)c3cccnc3O)CC2)n1,-9.86
14,O=C(c1cccc(OCc2cscn2)c1)N1CCOCC1,-6.13
15,Cc1nccn1CC1CCCN1S(=O)(=O)Cc1cccc(C#N)c1 (stereo not given),-20.7
16,CC(C)c1ncc2c(n1)CN(Cc1noc(-c3ccccc3)n1)CC2,-0.414
17,CC(C)c1nnc2n1CCN(C(=O)c1cccc(S(C)(=O)=O)c1)C2,-28.4
18,Cc1ccc(-c2cnn(CC(=O)NC(C)C)c2)cc1,0.724
19,N#Cc1cccc(NS(=O)(=O)c2ccc(C(=O)O)cc2F)c1,-3.67
20,O=C(CCNc1ncccn1)N1CCN(c2nccs2)CC1,-11.6
21,C1CCCN(CC2CCCN(Cc3noc(C4CC4)n3)C2)CC1 (stereo not given),-12.7
22,Cc1cnc(CNC(=O)NCc2cccnc2N(C)C)s1,-12.4

row,Compound,cytotoxicity at 10 µM [%]
1,Cc1nn(C)c(C)c1C1CCCN1C(=O)c1ccc(CN(C)C)cc1 (stereo not given),-7.79
2,CCN1CCC(CNC(=O)NCc2cc(-c3ccc(C)cc3)no2)C1 (stereo not given),-12.3
3,O=C(NCCC(=O)N1CCCC1)c1nn(-c2ccccc2F)cc1O,-13.9
4,N#Cc1cccc(S(=O)(=O)NC(=O)COc2ccc3c(c2)CCC3)c1,1.33
5,CN(Cc1noc(C2CC2)n1)C1CCN(Cc2ccncc2)C1 (stereo not given),-10.6
6,CCN(Cc1ccc2c(c1)OCO2)C(=O)c1ccc(C)[nH]c1=O,-7.21
7,CCc1n[nH]c(C2CN(C(=O)c3cnc(C)s3)CCO2)n1 (stereo not given),-6.64
8,Cn1nc2c(cc1=O)CN(Cc1nnc(-c3ccco3)o1)CC2,-4.64
9,Fc1ccc(Cc2cnc(C3CCCN3)cn2)cc1 (stereo not given),-9.77
10,O=C(c1ncccn1)N1C[C@H]2CCC[C@@]2(COCc2cccnc2)C1,1.83
11,Cc1cnnn1Cc1nnn2c1CN(Cc1cccs1)CCC2,8.28
12,Cc1cnc(N2CCO[C@@H]3CC(COCc4cccnc4)C[C@H]32)nc1 (stereo not given in full),3.93
13,c1coc(CN2CCCn3c(nnc3Cn3cccc3)C2)c1,-0.314
14,O=C(c1cccs1)N1CC[C@@H]2CN(C3CCOCC3)CCO[C@@H]2C1,-110
15,Cc1nc(CN2CCC3(CC2)NC(=O)CC3c2ccncc2)cs1 (stereo not given),5.79
16,COc1cccc(-c2noc(C3CCN(Cc4ccccc4C)C3)n2)c1 (stereo not given),-6.88
17,Cc1ccc(CN2CC(C(=O)Nc3ccccc3)C3(CCOCC3)C2)s1 (stereo not given),-17.5
18,CN(C)C(=O)COCc1nnc2n1CCN(Cc1ccoc1)C2,8.49
19,O=C(c1ccc[nH]1)N1CCCn2c(CNC3CCC3)nnc2C1,-105
20,CNc1nc2cn(CCc3ccc(F)cc3)c(=O)c-2c[nH]1,7.55
21,Cc1[nH]nc(CCC(=O)N2C[C@@H]3CC[C@H]2CN(C(=O)N(C)C)C3)c1C,3.8
22,CCNc1nc2cn(-c3ccc(OC(F)(F)F)cc3)c(=O)c-2c[nH]1,11.8
